Measurements pooled from the literature.
Compare with care: the assays were run in different laboratories.
PI4KB: Phosphatidylinositol 4-kinase beta (PI4KB, Homo sapiens, UniProt Q9UBF8)
SPHK2: Sphingosine kinase 2 (SPHK2, Homo sapiens, UniProt Q9NRA0)
cah: cah (Neisseria gonorrhoeae, UniProt Q50940)
CA4: Carbonic anhydrase 4 (CA4, Homo sapiens, UniProt P22748)
HDAC4: Histone deacetylase 4 (HDAC4, Homo sapiens, UniProt P56524)
Grm7: Metabotropic glutamate receptor 7 (Grm7, Rattus norvegicus, UniProt P35400)

SMILES | target | test | test system | setting | measurement | result
CN(C)C1CCN(C(=O)c2ccc(NC(=O)Nc3ccc(-c4nc(N5CCOCC5)nc(N5CCOCC5)n4)cc3)cc2)CC1 | PI4KB | binding, competition with immobilised ligand |  |  | Kd | > 30000 nM
COc1cc(C2Oc3cc([C@H]4Oc5cc(O)cc(O)c5C(=O)[C@@H]4O)ccc3OC2CO)ccc1O (some centres unmarked) | Cytochrome P450 2B1 (Cyp2b1, Rattus norvegicus, UniProt P00176) | enzyme activity, inhibitor | rat, liver microsomes | 1 h | Ki | 58400 nM
C=CC(=O)N1CCC(C(=O)N(C)CC(=O)N2CCN(c3nc(-c4cnc(N)nc4C(F)F)nc(N4CCOCC4)n3)CC2)CC1 | PI4KB | binding, competition with immobilised ligand |  |  | Kd | > 30000 nM
N=C(N)N1CCC[C@H]1c1nc(-c2ccc(CCC3CCCCC3)c(C(F)(F)F)c2)no1 | SPHK2 | enzyme activity, inhibitor |  |  | Ki | 90 nM
CC[C@H](NC(=O)[C@H](CS(=O)(=O)CC1CC1)N[C@@H](c1ccc(F)cc1)C(F)(F)F)C(=O)C(=O)NC1CC1 | Procathepsin L (CTSL, Homo sapiens, UniProt P07711) | enzyme activity, inhibitor, fluorescence |  | with preincubation | Ki | 0.25 nM
NS(=O)(=O)c1nnc(NC(=O)CC2CCC2)s1 | cah | enzyme activity, inhibitor |  |  | Ki | 5.8 nM
NS(=O)(=O)c1ccc(C(=O)CSCc2ccccc2)cc1 | CA4 | thermal stability, DSF |  | pH 7 | Kd | 16 nM
CCCN(CCCCOCCOCCOCC(=O)N[C@H](C(=O)N1C[C@H](O)C[C@H]1C(=O)NCc1ccc(-c2scnc2C)cc1)C(C)(C)C)C[C@@H](C)NC(=O)c1ccc(-c2noc(C(F)(F)F)n2)cc1 | HDAC4 | protein level, degrader |  |  | DC50 | 3 nM
O=C(Nc1ccc(CN2CCOCC2)c(C(F)(F)F)c1)c1ccc(C#Cc2cccc3cnccc23)cn1 | Oxidized purine nucleoside triphosphate hydrolase (NUDT1, Homo sapiens, UniProt P36639) | enzyme activity, activator |  |  | AC50 | 5500 nM
CCCC[C@H](NC(=O)[C@H](C)c1c(C)[nH]c2ccc(O)cc12)c1ncc(-c2cc3ccccc3nc2OC)[nH]1 | Alpha-1B adrenergic receptor (Adra1b, Rattus norvegicus, UniProt P15823) | cell-free assay |  |  | Ki | 3940 nM
NS(=O)(=O)c1nnc(NC(=O)C2CCCC2)s1 | cah | enzyme activity, inhibitor |  |  | Ki | 14.1 nM
CCCN(CCCCOCCOCCOCCOCCOCC(=O)N[C@H](C(=O)N1C[C@H](O)C[C@H]1C(=O)NCc1ccc(-c2scnc2C)cc1)C(C)(C)C)C[C@@H](C)NC(=O)c1ccc(-c2noc(C(F)(F)F)n2)cc1 | HDAC4 | protein level, degrader |  |  | DC50 | 4 nM
N[C@@H](CCC(=O)O)C(=O)O | Grm7 | ion flux, agonist |  |  | EC50 | 260000 nM
N=C(N)N1CCC[C@H]1c1nc(-c2ccc(CCc3ccc(C(F)(F)F)cc3)c(C(F)(F)F)c2)no1 | SPHK2 | enzyme activity, inhibitor |  |  | Ki | 165 nM
COC(=O)c1ccc(-n2c(C)cc(C(=O)CSc3ccc(NC(C)=O)cc3)c2C)cc1 | Grm7 | calcium signal, positive allosteric modulator |  |  | EC50 | 1580 nM
CCOC(=O)[C@](CC)(CCCS(=O)(=O)CCOCCOCCNC(=O)OC(C)(C)C)NC(=O)c1ccc(C2CC2)c(Cc2ccc(F)cc2)n1 | Cannabinoid receptor 2 (Cnr2, Mus musculus, UniProt P47936) | cAMP, agonist |  |  | EC50 | 33 nM
Nc1ncnc2c1ncn2[C@@H]1O[C@H](COP(=O)(O)OP(=O)(O)OP(=O)(O)O)[C@@H](O)[C@H]1O | P2X purinoceptor 1 (P2RX1, Homo sapiens, UniProt P51575) | ion current, agonist, two-electrode voltage clamp |  | oocytes | EC50 | ~900 nM
Cc1cnc(-c2ccc(-c3ccc(NC(=O)Nc4c(F)cc(F)cc4F)cc3F)c3c2C(=O)NC3)[nH]1 | Tyrosine-protein kinase Blk (BLK, Homo sapiens, UniProt P51451) | binding, competition with immobilised ligand |  |  | Kd | 2.2 nM
NS(=O)(=O)c1nnc(NC(=O)CC2CC2)s1 | cah | enzyme activity, inhibitor |  |  | Ki | 29.3 nM
FC(F)(F)c1ccc(C(c2c[nH]c3ccccc23)c2c[nH]c3ccccc23)cc1 | Nuclear receptor subfamily 4immunitygroup A member 1 (NR4A1, Homo sapiens, UniProt P22736) | binding, SPR |  |  | Kd | 3000 nM
NS(=O)(=O)c1cc(C2(O)CSC3=NCCN32)ccc1Cl (centres unmarked) | CA4 | thermal stability, DSF |  | pH 7 | Kd | 40 nM
NS(=O)(=O)c1nnc(NC(=O)C2CC2)s1 | cah | enzyme activity, inhibitor |  |  | Ki | 15.2 nM
CCC(=O)N1CCC(C(=O)N(C)CC(=O)N2CCN(c3nc(-c4cnc(N)nc4C(F)F)nc(N4CCOCC4)n3)CC2)CC1 | PI4KB | binding, competition with immobilised ligand |  |  | Kd | > 30000 nM
